Measurements taken from ChEMBL document CHEMBL1932969, “Acyl derivatives of boswellic acids as inhibitors of NF-κB and STATs” (Bioorg Med Chem Lett, 2012).
Active and inactive are the calls of the source. No cut-off for these calls is given here.

Tests used:
[1] = system: HL-60; test: Anticancer activity against human HL60 cells after 48 hrs by MTT assay; type: functional, cell-based; settings: HL-60, 48 h
Method in brief: (§1)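 Cell proliferation measured by MTT. Cells are incubated with each analog for 48 h at the indicated concentrations, then MTT reduction is read as an index of viability. OD of the untreated control is taken as 100% viability, and IC50 is derived from this.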

[2] = system: HL-60; test: Inhibition of NF-kappaB p50 subunit protein expression in p53-deficient human HL60 cells at 50 uM after 6 hrs by Western blot analysis; type: cell-based
Method in brief: (§2)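 HL-60 cells treated with or without compound (20 and 50 µM) for 6 h. Total cell lysates (70 µg protein) are run on 10% SDS–PAGE and immunoblotted for NF-κB p50 and p65.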

[3] = system: COLO 205; test: Anticancer activity against human COLO205 cells assessed as growth inhibition at 50 uM after 48 hrs by SRB assay; type: functional; settings: COLO 205, 48 h, read-out: GI
Method in brief: (§3)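 Cells exposed to test compounds at 50 µM for 48 h. Read-out is percent growth inhibition, with SEM given. 5-Fluorouracil and adriamycin serve as reference agents.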

[4] = system: HT-29; test: Anticancer activity against human HT-29 cells assessed as growth inhibition at 50 uM after 48 hrs by SRB assay; type: functional; settings: HT-29, 48 h, read-out: GI; method in brief: as §3
[5] = system: HL-60; test: Inhibition of STAT3beta protein expression in p53-deficient human HL60 cells at 20 to 50 uM after 6 hrs by Western blot analysis; type: cell-based
[6] = molecular target: Signal transducer and activator of transcription 3 (Homo sapiens) (UniProt P40763); test: Inhibition of STAT3 Ser727 phosphorylation in p53-deficient human HL60 cells at 20 to 50 uM after 6 hrs by Western blot analysis; type: cell-based; settings: HL-60
Chain of Signal transducer and activator of transcription 3 (Homo sapiens) (P40763 whole entry): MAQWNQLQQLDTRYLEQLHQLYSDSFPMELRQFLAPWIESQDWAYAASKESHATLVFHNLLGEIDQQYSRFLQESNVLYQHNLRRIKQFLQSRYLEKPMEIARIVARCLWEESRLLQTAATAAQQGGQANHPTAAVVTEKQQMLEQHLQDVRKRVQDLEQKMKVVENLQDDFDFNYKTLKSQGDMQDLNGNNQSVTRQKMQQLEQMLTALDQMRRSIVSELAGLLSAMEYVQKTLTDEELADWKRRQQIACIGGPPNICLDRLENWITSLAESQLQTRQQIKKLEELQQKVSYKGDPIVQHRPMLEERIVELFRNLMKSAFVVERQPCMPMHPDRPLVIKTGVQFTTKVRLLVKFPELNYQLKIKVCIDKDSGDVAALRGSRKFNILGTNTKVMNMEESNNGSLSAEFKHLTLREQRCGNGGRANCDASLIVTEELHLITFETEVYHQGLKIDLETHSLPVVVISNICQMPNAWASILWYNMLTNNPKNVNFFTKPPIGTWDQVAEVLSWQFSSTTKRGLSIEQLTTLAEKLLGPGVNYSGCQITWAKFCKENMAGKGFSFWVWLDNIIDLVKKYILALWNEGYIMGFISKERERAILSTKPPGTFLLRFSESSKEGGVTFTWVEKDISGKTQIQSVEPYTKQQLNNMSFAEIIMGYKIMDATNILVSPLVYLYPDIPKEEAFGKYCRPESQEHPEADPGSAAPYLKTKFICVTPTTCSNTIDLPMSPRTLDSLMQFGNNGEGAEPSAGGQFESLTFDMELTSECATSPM

[7] = system: HL-60; test: Induction of autophagy in p53-deficient human HL60 cells at 50 uM after 6 hrs by acridine orange staining; type: functional, cell-based
Method in brief: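 Autophagy scored by flow cytometry of HL-60 cells stained with acridine orange after 6 h exposure.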

[8] = molecular target: Transcription factor p65 (Homo sapiens) (UniProt Q04206); test: Inhibition of NF-kappaB p65 subunit protein expression in p53-deficient human HL60 cells at 50 uM after 6 hrs by Western blot analysis; type: cell-based; settings: HL-60; method in brief: as §2
Chain of Transcription factor p65 (Homo sapiens) (Q04206 whole entry): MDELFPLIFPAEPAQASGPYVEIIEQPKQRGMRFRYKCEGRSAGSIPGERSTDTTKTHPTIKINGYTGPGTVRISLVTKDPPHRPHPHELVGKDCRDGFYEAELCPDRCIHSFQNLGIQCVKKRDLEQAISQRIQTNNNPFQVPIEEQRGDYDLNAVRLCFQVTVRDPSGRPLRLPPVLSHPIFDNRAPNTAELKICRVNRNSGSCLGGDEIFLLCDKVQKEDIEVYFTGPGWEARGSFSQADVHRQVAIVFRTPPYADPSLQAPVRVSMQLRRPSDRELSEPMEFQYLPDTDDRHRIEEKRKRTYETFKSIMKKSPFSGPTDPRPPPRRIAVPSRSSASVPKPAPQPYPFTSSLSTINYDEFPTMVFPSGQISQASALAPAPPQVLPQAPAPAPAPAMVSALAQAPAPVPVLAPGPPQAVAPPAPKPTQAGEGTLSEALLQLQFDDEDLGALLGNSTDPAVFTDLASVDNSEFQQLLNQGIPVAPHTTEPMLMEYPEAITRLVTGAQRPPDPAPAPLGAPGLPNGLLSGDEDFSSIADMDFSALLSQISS

[9] = system: PC-3; test: Anticancer activity against human PC3 cells assessed as growth inhibition at 50 uM after 48 hrs by SRB assay; type: functional; settings: PC-3, 48 h, read-out: GI; method in brief: as §3
[10] = Cytotoxicity against human HGF cells after 48 hrs by MTT assay; type: cell-based; method in brief: as §1
[11] = system: HL-60; test: Induction of apoptosis in p53-deficient human HL60 cells assessed as apoptotic cells at 50 uM after 6 hrs by FITC-conjugated annexinV/PI-based flow cytometric analysis (reference value: 5 %); type: functional
Method in brief: (§4)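 HL-60 cells incubated with each analog at 50 µM for 6 h, stained with annexin V-FITC/propidium iodide and analysed by flow cytometry. Lower right quadrant is apoptotic, upper right post-apoptotic, upper left necrotic. Three experiments, with representative dot plots shown.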

[12] = system: HL-60; test: Induction of necrosis in p53-deficient human HL60 cells at 50 uM after 6 hrs by FITC-conjugated annexinV/PI-based flow cytometric analysis; type: functional, cell-based; method in brief: as §4
[13] = molecular target: Transcription factor p65 (Homo sapiens) (UniProt Q04206); test: Inhibition of NF-kappaB p65 subunit protein expression in p53-deficient human HL60 cells at 20 uM after 6 hrs by Western blot analysis; type: cell-based; settings: HL-60; method in brief: as §2
[14] = system: SW-620; test: Anticancer activity against human SW620 cells assessed as growth inhibition at 50 uM after 48 hrs by SRB assay; type: functional; settings: SW-620, 48 h, read-out: GI; method in brief: as §3
[15] = system: HL-60; test: Induction of apoptosis in p53-deficient human HL60 cells at 50 uM after 6 hrs by FITC-conjugated annexinV/PI-based flow cytometric analysis; type: functional; method in brief: as §4
[16] = system: HEp-2; test: Anticancer activity against human Hep2 cells assessed as growth inhibition at 50 uM after 48 hrs by SRB assay; type: functional; settings: HEp-2, 48 h, read-out: GI; method in brief: as §3
[17] = system: DU-145; test: Anticancer activity against human DU145 cells assessed as growth inhibition at 50 uM after 48 hrs by SRB assay; type: functional; settings: DU-145, 48 h, read-out: GI; method in brief: as §3
[18] = molecular target: T1, Signal transducer and activator of transcription 5A (Homo sapiens) (UniProt P42229); test: Inhibition of STAT5 protein expression in p53-deficient human HL60 cells at 20 to 50 uM after 6 hrs by Western blot analysis; type: cell-based; settings: HL-60
T1 sequence (whole entry): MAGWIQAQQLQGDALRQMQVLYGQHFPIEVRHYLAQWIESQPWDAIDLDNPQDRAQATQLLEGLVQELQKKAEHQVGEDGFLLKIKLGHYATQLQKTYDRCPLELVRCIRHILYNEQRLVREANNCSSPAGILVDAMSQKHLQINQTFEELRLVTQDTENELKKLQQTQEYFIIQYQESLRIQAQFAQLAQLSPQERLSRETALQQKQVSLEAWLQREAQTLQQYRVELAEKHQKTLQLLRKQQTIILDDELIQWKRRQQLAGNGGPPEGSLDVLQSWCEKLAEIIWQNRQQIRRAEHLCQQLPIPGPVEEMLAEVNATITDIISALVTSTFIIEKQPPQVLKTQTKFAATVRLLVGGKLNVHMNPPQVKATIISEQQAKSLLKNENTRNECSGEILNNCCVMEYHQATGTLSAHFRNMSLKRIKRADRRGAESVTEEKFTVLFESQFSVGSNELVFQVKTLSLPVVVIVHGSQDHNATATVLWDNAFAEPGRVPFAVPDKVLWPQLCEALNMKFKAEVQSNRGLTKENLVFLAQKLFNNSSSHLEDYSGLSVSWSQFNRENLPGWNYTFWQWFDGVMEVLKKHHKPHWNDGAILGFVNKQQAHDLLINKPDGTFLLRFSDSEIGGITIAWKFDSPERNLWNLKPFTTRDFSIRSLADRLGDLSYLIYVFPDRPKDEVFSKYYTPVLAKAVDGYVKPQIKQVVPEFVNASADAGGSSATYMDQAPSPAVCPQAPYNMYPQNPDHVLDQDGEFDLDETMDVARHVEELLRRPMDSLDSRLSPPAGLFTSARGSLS

[19] = system: HL-60; test: Induction of apoptosis in p53-deficient human HL60 cells assessed as post-apoptotic cells at 50 uM after 6 hrs by FITC-conjugated annexinV/PI-based flow cytometric analysis (reference value: 1 %); type: functional; method in brief: as §4
[20] = system: HL-60; test: Inhibition of STAT3alpha protein expression in p53-deficient human HL60 cells at 20 to 50 uM after 6 hrs by Western blot analysis; type: cell-based
[21] = molecular target: Signal transducer and activator of transcription 3 (Homo sapiens) (UniProt P40763); test: Inhibition of STAT3 Thr705 phosphorylation in p53-deficient human HL60 cells at 20 to 50 uM after 6 hrs by Western blot analysis; type: cell-based; settings: HL-60
[22] = molecular target: T1, Signal transducer and activator of transcription 5A (Homo sapiens); test: Inhibition of STAT5 Tyr694/699 phosphorylation in p53-deficient human HL60 cells at 20 to 50 uM after 6 hrs by Western blot analysis; type: cell-based; settings: HL-60
[23] = system: HL-60; test: Induction of apoptosis in p53-deficient human HL60 cells assessed as DNA fragmentation at 50 uM after 6 hrs by agarose gel electrophoresis; type: functional, cell-based
Method in brief: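 2 × 10⁶ HL-60 cells treated with derivatives at 50 µM for 6 h, then scored for an apoptotic DNA ladder of 180–200 bp fragments or multiples. The positive control is 4 µM camptothecin for 6 h.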

Question: Which IC50 [1] does the source give for `CCCC(=O)O[C@@H]1CC[C@@]2(C)[C@@H](CC[C@]3(C)[C@@H]2C(=O)C=C2[C@@H]4[C@@H](C)[C@H](C)CC[C@]4(C)CC[C@]23C)[C@@]1(C)C(=O)O` here?
Answer: 11 µM

Question: And the inhibition [2]?
Answer: Active

Question: What about the inhibition of growth at 50 µM [3] of the same compound?
Answer: 94%

Question: And the inhibition of growth at 50 µM [4]?
Answer: 96%

Question: What about the inhibition [5] of the same compound?
Answer: Active

Question: What about the inhibition [6] of the same compound?
Answer: Active

Question: And the Activity [7]?
Answer: inactive

Question: And the inhibition [8]?
Answer: 90%

Question: What about the inhibition of growth at 50 µM [9] of the same compound?
Answer: 96%

Question: And the IC50 [10]?
Answer: 80 µM

Question: What about the Activity [11] of the same compound?
Answer: 32%

Question: What about the Activity [12] of the same compound?
Answer: inactive

Question: And the inhibition [13]?
Answer: 90%

Question: What about the inhibition of growth at 50 µM [14] of the same compound?
Answer: 97%

Question: And the Activity [15]?
Answer: 80%

Question: What about the inhibition of growth at 50 µM [16] of the same compound?
Answer: 98%

Question: And the inhibition of growth at 50 µM [17]?
Answer: 93%

Question: And the inhibition [18]?
Answer: Active

Question: And the Activity [19]?
Answer: 48%

Question: And the inhibition [20]?
Answer: Active

Question: What about the inhibition [21] of the same compound?
Answer: Active

Question: And the inhibition [22]?
Answer: Active

Question: What about the Activity [23] of the same compound?
Answer: Active
